MMP13 inh = human MMP13 inhibitors, primary screen, biochemical, FRET peptide cleavage; MMP-13 fTHP FRET cleavage, Mca fluorescence; 65,000 tested, 0.07% active; Collagenase 3 (Homo sapiens), P45452; inhibition, % at 4 µM;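 active = inhibition above the mean of compound-free control plate wells plus 3 SD, cut at about 14% in these data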;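 also: 0% = DMSO wells and 100% = wells with reference MMP-13 inhibitor after basal subtraction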
D1 mod = D1 CRE-luciferase signal change, two-sided – cell-based, HEK293 D1, dopamine EC30, D1 allosteric modulator project, primary screen | D(1A) dopamine receptor (Homo sapiens), P21728 | AID 641, 2007 | dopamine EC30 potentiation; actives deviate in either direction | B-score at 10 µM | 58,000 tested, 5.9% active;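 active = luminescence count or its row- and column-corrected plate score outside the 99.7% band of the plate's sample wells, on either side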
DAT uptake mod = changed hDAT dopamine uptake under cocaine IC80, either direction, primary screen, cocaine antagonist project, cell-based, LLC-PK1 hDAT, [14C]-dopamine uptake, MLSMR. Sodium-dependent dopamine transporter (Homo sapiens), Q01959. LLC-PK1 hDAT cells, [14C]-dopamine uptake with cocaine IC80; actives deviate in either direction. B-score at 10 µM. 110,000 tested, 1.3% active;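 active = Z score or B-score, a plate-position-corrected score, falls beyond the plate's 99.7% confidence bounds, in either direction; inactive = both scores lie inside the 99.7% bounds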;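 also: scored against the spread of the other compound wells on the same plate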
Target sequence (Q01959 whole entry, looked up): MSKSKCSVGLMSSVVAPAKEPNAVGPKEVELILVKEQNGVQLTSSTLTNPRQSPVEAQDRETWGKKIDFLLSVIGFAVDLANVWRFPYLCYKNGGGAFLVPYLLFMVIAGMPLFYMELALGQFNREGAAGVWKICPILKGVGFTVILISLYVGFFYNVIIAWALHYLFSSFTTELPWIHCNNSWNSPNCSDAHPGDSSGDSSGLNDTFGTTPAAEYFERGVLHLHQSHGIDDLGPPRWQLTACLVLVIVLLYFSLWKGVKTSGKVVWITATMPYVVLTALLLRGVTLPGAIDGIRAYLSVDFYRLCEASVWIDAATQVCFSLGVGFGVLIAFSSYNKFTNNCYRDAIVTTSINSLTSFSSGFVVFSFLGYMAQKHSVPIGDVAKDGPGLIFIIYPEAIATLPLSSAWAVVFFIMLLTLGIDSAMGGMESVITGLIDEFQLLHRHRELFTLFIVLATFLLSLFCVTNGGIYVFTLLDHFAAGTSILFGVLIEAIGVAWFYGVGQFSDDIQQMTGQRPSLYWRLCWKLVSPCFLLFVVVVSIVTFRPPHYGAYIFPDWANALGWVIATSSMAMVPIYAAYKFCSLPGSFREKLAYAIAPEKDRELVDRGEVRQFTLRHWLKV
Candida biofilm = clotrimazole potentiators killing Candida biofilms, primary screen, with clotrimazole, Alamar Blue; C. albicans biofilm + clotrimazole; 85,000 tested, 0.14% active; inhibition, % at 6 µM;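 active = inhibition above 20%; inactive = inhibition below 20%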;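 also: preformed 24 hr biofilms exposed to compound for 48 hr; 0% = biofilm without compound and 100% = blank killed by clotrimazole plus chlorhexidine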
AP complement = alternative complement pathway inhibitors, primary screen, biochemical, ELISA, human serum, orthogonally pooled compounds; LPS-coated ELISA, C3 deposition; tested in compound mixtures; inhibition, % at 5 µM; 62,000 tested, 0.08% active; AID 1235, 2008;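 active = inhibition above 30% in each of the two pooled mixtures holding the compound, so the lower value exceeds 30%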;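 also: 0% = serum in Mg-EGTA without compound and 100% = EDTA serum blank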
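Medium: diluted human serum in Mg2+-EGTA GVB++. Assay system: human serum complement alternative pathway, C3 deposition onto LPS. Also added: Plate-bound LPS. Technique: Anti-C3 ELISA, OD 450 nm. Measure: percent inhibition. Incubation: 1 h at 37 °C. Dosing: 5 µM each compound, pools of ten, 50 µM per pool.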
D1 mod confirm = D1 receptor positive allosteric modulators, retest, confirmation, cell-based, HEK293 D1, CRE-luciferase, duplicate; shares compounds with D1 mod; dopamine EC30 potentiation; hits give high values; luminescence at 10 µM; 2,200 tested, 88% active; AID 642, 2007;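 active = luminescence in either of two replicates above the same-plate mean plus 3 SD of the low-dose dopamine control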
D1 ag no DA = D1 receptor agonism without dopamine, confirmation, mechanism study for D1 allosteric modulator project, cell-based, HEK293 D1, CRE-luciferase, secondary assay 1; 1,900 tested, 0.8% active; AID 646, 2007; shares compounds with D1 mod; luminescence at 10 µM; luminescence, no dopamine; hits give high values; in the data active = luminescence above about 3900
Isoprot counter = alters isoproterenol CRE-luciferase response in HEK293 cells; HEK293 D1 CRE-luciferase, isoproterenol EC30 counter-screen; hits give high values; shares compounds with D1 mod; 2,200 tested, 63% active; luminescence at 10 µM;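 active = luminescence in either replicate above plate mean of wells with a partly effective reference agonist dose plus 3 SD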;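 also: isoproterenol raises cAMP through native beta-adrenoceptor Gs so signal bypasses D1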
An asterisk follows results filed as active; i = inactive; . = not tested or not shown. Only a selection was taken, and hits are over-represented in it overall.

SMILES	MMP13 inh	D1 mod	DAT uptake mod	Candida biofilm	AP complement	D1 mod confirm	D1 ag no DA	Isoprot counter
CCOc1ccc(C(=O)Nc2nncs2)cc1OCC	0.6	10.2*	-0.441	8.6	-23.1	18420*	1592	4240*
CC(C)CCn1c(N2CCN(c3cccc(Cl)c3)CC2)nc2c1c(=O)[nH]c(=O)n2C	0.4	15.2*	0.059	.	26.8	18092*	1700	6356*
CCOc1ccc(NC(=O)c2oc3ccccc3c2NC(=O)C(C)C)cc1	0.4	-1.08	.	6.2	6.5	.	.	.
COc1ccccc1NC=C1C(=O)OC(C)(C)OC1=O	-5.1	1.06	-0.175	5.7	3.4	.	.	.
O=C(NCCNCCO)C1(C(F)(F)F)C/C(=C\CCO)CCCO1 (stereo unspecified)	.	.	-0.148	.	.	.	.	.
Cc1ccc(Cn2c(-n3nc(C)cc3C)nc3c2c(=O)[nH]c(=O)n3C)cc1	0.7	3.54*	0.722	8.7	-1.6	9484*	1480	2868
Cc1cc2n(n1)C(c1ccc3c(c1)OCO3)Nc1ccccc1-2 (stereo unspecified)	-7.8	11*	-0.36	5.2	3.4	17556*	.	3560*
CCOc1ccc(N2C(=O)c3cccnc3C2Nc2ccc(F)cc2)cc1 (stereo unspecified)	2.1	0.012	1.31	8.3	1.1	.	.	.
Cc1cc(NC(=O)c2cc(S(=O)(=O)N3CCCCC3)ccc2C)n(-c2ccccn2)n1	-15.6	21.2*	1.1	5.7	7.9	16476*	1732	5612*
COC(=O)C1=C[C@@H](C(=O)OC)[C@@H]2C3=C(C(=O)C2(C)C)[C@H](C)n2c(=O)n(-c4ccccc4)c(=O)n2[C@@H]3C1	.	.	-0.461	.	.	.	.	.
CCOC(=O)c1nn(-c2ccc(OC)cc2)c(=O)c2c(N)scc12	1.9	5.12*	1.34	13.5	13.8	6660*	1672	2692
COc1ccc(CN(C(=O)c2ccco2)c2ccc(C)cc2)cc1OC	-3.6	10.1*	0.773	4.2	2.6	22164*	1620	3716*
CCOc1cc2nc(-c3ccc(OC)c(OC)c3)nc(N3CCOCC3)c2cc1OC	-61.8	13*	0.88	4.3	.	10492*	1512	5440*
C=CCNc1nc2c(c(=O)[nH]c(=O)n2C)n1CCCCC	-1.7	6.62*	0.824	5.1	.	23492*	1616	4432*
CCc1[nH]c(=O)c(C#N)c2c1CSC(C)(C)C2	2.1	.	0.0371	.	.	.	.	.
COc1ccc(-c2nc(C#N)c(NCCCN(C)C)o2)cc1OC	-317.3	-0.678	2.6	2.5	7.4	.	.	.
COc1ccc(NC(=O)C2CCN(S(=O)(=O)c3cccc4cccnc34)CC2)cc1OC	-0.3	3.63*	.	7.2	18.4	13296*	1648	3148*
CC1Cc2ccccc2N1C(=O)CSc1nnnn1C(C)C (stereo unspecified)	.	.	-0.703	6.7	.	.	.	.
CN1C[C@@H]2C(c3ccc(Cl)nc3)C3(c4ccccc4)CC2(C3)[C@H]1c1ccccc1 (stereo partly specified)	.	.	1.45	.	.	.	.	.
O=C(c1cc2ccccc2oc1=O)N1CCN(c2ccccn2)CC1	5.1	-0.328	-0.88	-0.5	11.2	.	.	.
C=CCn1c(/N=C/c2ccc(N(C)C)cc2)nc2ccccc21	4.2	-0.512	0.208	0.2	-5.8	.	.	.
CCOC(=O)C1=C(C)Nc2nc(SC)nn2C1c1ccc(C(=O)OC)cc1 (stereo unspecified)	-1.0	4*	-0.00788	5.5	18.2	8432*	1672	2952
O=C(NCc1ccc(C(F)(F)F)cc1)C1CC(c2ccccc2[N+](=O)[O-])=NO1 (stereo unspecified)	.	.	0.395	.	.	.	.	.
Fc1ccc2c(c1)C(c1ccncc1)=NNC(c1cccnc1)=N2	.	.	0.763	.	.	.	.	.
Cc1ccc(CC2S/C(=N/c3ccccn3)NC2=O)cc1 (stereo unspecified)	.	.	0.446	.	.	.	.	.
SMILES	MMP13 inh	D1 mod	DAT uptake mod	Candida biofilm	AP complement	D1 mod confirm	D1 ag no DA	Isoprot counter
CCOC(=O)c1c(N)nn(C(=O)CC)c1-c1ccccc1	0.4	13*	-0.336	.	.	17424*	1468	4324*
CC1(C)CC(=O)c2cnc(N)nc2C1	.	.	0.471	7.8	.	.	.	.
CCOC(=O)C1CCN(CC(=O)Nc2c(C(=O)OC)[nH]c3ccc(Cl)cc23)CC1	-21.7	0.235	0.722	4.1	10.3	.	.	.
COc1ccc(-c2nc(CSCC(=O)N3CCc4ccccc43)c(C)o2)cc1OC	-0.9	3.81*	0.472	3.1	-6.8	11284*	1596	4544*
O=C(O)CCC(=O)N1CCc2cc(S(=O)(=O)NC3CCCc4ccccc43)ccc21 (stereo unspecified)	0.9	0.804	-0.554	5.1	6.7	.	.	.
O=C(c1cccs1)N(Cc1ccccn1)Cc1ccco1	7.8	10.4*	-0.251	.	8.1	13228*	1456	4076*
COc1ccc(-c2cc(=O)oc3c(C)c(O)c(CN(C)C)cc23)cc1	-11.3	3.6*	0.369	5.4	2.8	9264*	1600	2316
COc1cc(C2=NOC(C(=O)NCc3ccc(F)cc3)C2)cc(OC)c1OC (stereo unspecified)	1.3	3.83	.	.	16.4	.	.	.
Cc1sc2ncnc(SCC(=O)NC3CC3)c2c1C	.	.	0.373	.	.	.	.	.
Cc1ccccc1-n1nc2c(c1NC(=O)c1c(-c3ccccc3Cl)noc1C)CSC2	-0.7	-0.965	0.00188	4.7	29.2	.	.	.
N#Cc1nc(-c2cccs2)oc1NCc1ccccc1	i	.	1.18	-4.1	3.2	.	.	.
CC(C)(C)Nc1nc(SCc2ccccc2)nc(N2CCOCC2)n1	2.0	0.00307	-0.565	1.2	12.5	.	.	.
CCCC(C)NC(=O)c1cc(Cl)ccc1OC (stereo unspecified)	.	.	-0.719	7.2	.	.	.	.
Cc1cc2n(n1)C(c1ccccc1)Nc1ccccc1-2 (stereo unspecified)	-11.9	13.9*	-0.021	6.5	-1.5	14996*	1724	3876*
CSc1nc(NC(C)(C)C)nc(N2CCOCC2)n1	9.8	14.9*	-1.78	.	4.1	15276*	1464	4000*
COc1ccccc1-c1cc(C2CC2)nc(N)c1C#N	-35.3	9.4*	-0.0915	8.1	-1.2	11344*	1800	3600*
COc1ccc(-c2ccncc2)cc1OC	.	.	-0.717	.	.	.	.	.
NC(=O)COc1ccc(NC(=O)OCc2ccccc2)cc1	-1.6	5.64*	-0.854	5.5	-0.3	10828*	1812	2792
O=C(NCCCNC(=O)C(F)(F)C(F)F)C(F)(F)C(F)F	4.1	-0.49	-0.177	-6.2	-11.5	.	.	.
COC(=O)CSC1=C(C#N)C(c2cccc(OC)c2)CC(=O)N1 (stereo unspecified)	1.4	1.95*	-0.993	-2.5	2.3	5484	1664	2468
COc1ccc(CC(=O)N2CCN=C2SC)cc1	-3.6	11.4*	-0.279	4.1	21.6	15276*	1524	3544*
O=C(c1cccc(F)c1)N1CCc2ccccc2C1	2.0	4.61*	-0.714	3.2	8.3	9556*	12280*	3248
